# According to ChEMBL document CHEMBL1141088, “A new pyridazine series of GABAA alpha5 ligands” (J Med Chem, 2005):
# What was measured:
# [1] = target: T1, GABA-A receptor; alpha-1/beta-3/gamma-2 (Homo sapiens, UniProt P14867+P18507+P28472); test: Displacement of [3H]-Ro- 15-1788 binding from human recombinant Gamma-aminobutyric acid A receptor alpha-1-beta-3-gamma-2 expressed in mouse fibroblast L(tk-) cells (30 min at 24 degrees C, pH 7.4); assay type: cell-based
# T1 sequence (P14867 whole entry): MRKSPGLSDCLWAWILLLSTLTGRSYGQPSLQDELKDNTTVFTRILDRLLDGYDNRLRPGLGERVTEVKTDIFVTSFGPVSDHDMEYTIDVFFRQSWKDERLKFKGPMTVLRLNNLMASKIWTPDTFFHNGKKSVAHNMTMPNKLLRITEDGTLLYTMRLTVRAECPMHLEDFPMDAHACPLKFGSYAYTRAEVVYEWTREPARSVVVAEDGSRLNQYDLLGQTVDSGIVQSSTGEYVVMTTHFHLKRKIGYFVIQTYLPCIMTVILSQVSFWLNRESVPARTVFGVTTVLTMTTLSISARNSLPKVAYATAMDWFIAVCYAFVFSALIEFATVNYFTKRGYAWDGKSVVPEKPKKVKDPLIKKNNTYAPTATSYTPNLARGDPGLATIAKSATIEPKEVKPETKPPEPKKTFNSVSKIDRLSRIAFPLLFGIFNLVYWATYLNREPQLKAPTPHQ
# T1 sequence (P18507 whole entry): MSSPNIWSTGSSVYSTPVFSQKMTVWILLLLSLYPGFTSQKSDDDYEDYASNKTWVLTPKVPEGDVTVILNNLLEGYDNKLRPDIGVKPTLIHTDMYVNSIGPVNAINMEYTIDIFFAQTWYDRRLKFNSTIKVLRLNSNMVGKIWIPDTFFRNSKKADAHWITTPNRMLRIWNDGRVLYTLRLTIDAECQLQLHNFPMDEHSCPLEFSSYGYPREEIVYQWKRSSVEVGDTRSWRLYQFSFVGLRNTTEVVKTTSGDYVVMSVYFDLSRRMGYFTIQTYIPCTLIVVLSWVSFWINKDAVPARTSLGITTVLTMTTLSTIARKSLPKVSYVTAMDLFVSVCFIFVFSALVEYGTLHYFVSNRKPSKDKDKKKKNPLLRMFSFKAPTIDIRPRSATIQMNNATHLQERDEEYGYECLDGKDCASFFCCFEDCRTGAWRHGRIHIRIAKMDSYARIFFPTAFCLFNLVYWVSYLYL
# T1 sequence (P28472 whole entry): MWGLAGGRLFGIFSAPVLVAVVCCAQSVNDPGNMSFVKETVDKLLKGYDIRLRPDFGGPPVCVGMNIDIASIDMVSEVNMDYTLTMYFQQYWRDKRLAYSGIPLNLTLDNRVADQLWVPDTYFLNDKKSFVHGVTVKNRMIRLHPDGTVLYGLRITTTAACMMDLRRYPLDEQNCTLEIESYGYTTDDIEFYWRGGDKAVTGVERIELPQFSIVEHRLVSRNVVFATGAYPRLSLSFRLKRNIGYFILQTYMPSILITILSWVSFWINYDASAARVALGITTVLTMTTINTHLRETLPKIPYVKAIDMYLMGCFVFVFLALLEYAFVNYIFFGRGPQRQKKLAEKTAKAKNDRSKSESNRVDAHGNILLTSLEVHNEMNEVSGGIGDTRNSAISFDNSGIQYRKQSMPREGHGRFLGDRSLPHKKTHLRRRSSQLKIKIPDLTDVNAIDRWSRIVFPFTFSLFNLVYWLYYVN
# Method in brief: (§1)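 Membranes from L(tk-) cells stably expressing human α1, α3 or α5 β3γ2 in 50 mM Tris pH 7.4. [3H]Ro15-1788 at 1.8 nM final, 30 min at 24 °C. Nonspecific binding set with 10 µM flunitrazepam, total binding in 0.1% DMSO. Filtration, scintillation counting. Ki is mean ± SEM of ≥3 independent determinations.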
# [2] = target: T2, GABA-A receptor; alpha-3/beta-3/gamma-2 (Homo sapiens, UniProt P18507+P28472+P34903); test: Displacement of [3H]-Ro- 15-1788 binding from human recombinant Gamma-aminobutyric acid A receptor alpha-3-beta-3-gamma-2 expressed in mouse fibroblast L(tk-) cells (30 min at 24 degrees C, pH 7.4); assay type: cell-based; method in brief: as §1
# T2 sequence (P18507 whole entry): T1 sequence (P18507 whole entry)
# T2 sequence (P28472 whole entry): T1 sequence (P28472 whole entry)
# T2 sequence (P34903 whole entry): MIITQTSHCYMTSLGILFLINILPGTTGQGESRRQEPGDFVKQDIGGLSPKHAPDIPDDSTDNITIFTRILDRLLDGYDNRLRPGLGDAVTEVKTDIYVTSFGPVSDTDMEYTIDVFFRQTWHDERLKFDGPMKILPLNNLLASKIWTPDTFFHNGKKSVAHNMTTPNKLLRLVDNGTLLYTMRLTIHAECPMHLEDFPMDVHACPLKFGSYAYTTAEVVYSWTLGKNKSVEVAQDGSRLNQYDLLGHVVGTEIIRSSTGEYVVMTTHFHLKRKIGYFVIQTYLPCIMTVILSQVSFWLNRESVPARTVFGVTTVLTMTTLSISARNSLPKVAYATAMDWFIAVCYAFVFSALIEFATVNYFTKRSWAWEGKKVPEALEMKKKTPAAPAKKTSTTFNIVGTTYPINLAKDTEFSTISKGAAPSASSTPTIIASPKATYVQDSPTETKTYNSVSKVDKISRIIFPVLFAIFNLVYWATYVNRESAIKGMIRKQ
# [3] = target: T3, GABA-A receptor; alpha-5/beta-3/gamma-2 (Homo sapiens, UniProt P18507+P28472+P31644); test: Displacement of [3H]-Ro- 15-1788 binding from human recombinant Gamma-aminobutyric acid A receptor alpha-5-beta-3-gamma-2 expressed in mouse fibroblast L(tk-) cells (30 min at 24 degrees C, pH 7.4); assay type: cell-based; method in brief: as §1
# T3 sequence (P18507 whole entry): T1 sequence (P18507 whole entry)
# T3 sequence (P28472 whole entry): T1 sequence (P28472 whole entry)
# T3 sequence (P31644 whole entry): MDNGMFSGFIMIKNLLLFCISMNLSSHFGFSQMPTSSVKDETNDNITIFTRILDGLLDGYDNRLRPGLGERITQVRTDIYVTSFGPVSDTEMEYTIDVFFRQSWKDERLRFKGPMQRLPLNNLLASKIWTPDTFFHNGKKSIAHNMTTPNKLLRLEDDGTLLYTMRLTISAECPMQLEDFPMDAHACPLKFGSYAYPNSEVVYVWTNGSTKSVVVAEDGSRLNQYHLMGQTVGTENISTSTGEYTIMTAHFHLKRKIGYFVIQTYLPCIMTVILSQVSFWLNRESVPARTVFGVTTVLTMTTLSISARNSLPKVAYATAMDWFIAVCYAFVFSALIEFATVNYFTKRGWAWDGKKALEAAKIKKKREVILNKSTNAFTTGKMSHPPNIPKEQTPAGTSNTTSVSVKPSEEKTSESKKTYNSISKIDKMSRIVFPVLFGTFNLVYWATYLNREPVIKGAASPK
# [4] = target: T4, GABA-A receptor; alpha-3/beta-3/gamma-2 (Homo sapiens) (UniProt P18507+P28472+P34903); test: Efficacy at GABAA alpha-3-beta-3-gamma-2 receptor expressed in mouse fibroblast L(tk-) cells measured at 300 nM derived from at least three plates/day screened over a minimum of 2 days; assay type: functional, cell-based
# Method in brief: (§2)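 FRET membrane-potential (VIPR) assay in L(tk-) cells with receptor expression induced 24 h by 1 µM dexamethasone. Dye-loaded 30 min in low-Cl- HEPES buffer pH 7.4: 4 µM CC2-DMPE, 1 µM DiSBAC2(3), 0.5 mM tartrazine. Basal read 8 s, compound at 300 nM, half-maximal GABA 22 s later, 1 Hz reads. Background-subtracted 460/580 nm ratio, normalized to DMCM as -100%.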
# [5] = target: T5, GABA-A receptor; alpha-5/beta-3/gamma-2 (Homo sapiens) (UniProt P18507+P28472+P31644); test: Efficacy at GABAA alpha-5-beta-3-gamma-2 receptor expressed in mouse fibroblast L(tk-) cells measured at 300 nM derived from at least three plates/day screened over a minimum of 2 days; assay type: functional, cell-based; method in brief: as §2
# [6] = target: T5, GABA-A receptor; alpha-5/beta-3/gamma-2 (Homo sapiens); test: Efficacy for GABA-A alpha-5-beta-3-gamma-2 receptor expressed in mouse fibroblast L(tk-) cells at 300 nM derived from at least three plates/day screened over a minimum of 2 days; assay type: functional, cell-based; method in brief: as §2
# [7] = target: T4, GABA-A receptor; alpha-3/beta-3/gamma-2 (Homo sapiens); test: Efficacy for GABA-A alpha-3-beta-3-gamma-2 receptor expressed in mouse fibroblast L(tk-) cells at 300 nM derived from at least three plates/day screened over a minimum of 2 days; assay type: functional, cell-based; method in brief: as §2
Structure (SMILES),Ki [1] [nM],Ki [2] [nM],Ki [3] [nM],Efficacy [4],Efficacy [5],Efficacy [6],Efficacy [7]
COC(=O)c1sccc1-c1cnnc(-c2ccccc2)c1,88,45,12,-44,-39,,
COC(=O)c1c(-c2ccccc2)cnnc1-c1ccccc1,154,64,12,,,27,
CCNc1cc(-c2cccc(Br)c2)cnn1,3.5,7.3,3.8,2,-12,,
COc1cc(-c2cccc(Br)c2)cnn1,,205,54,42,-18,,
CCNc1cc(-c2cccc(C#N)c2)cnn1,,79,33,8,-29,,
CC(C)Oc1cc(-c2cccc(Br)c2)cnn1,26,60,36,28,12,,
N#Cc1cccc(-c2cnnc(-c3ccc(F)cc3F)c2)c1,,23,17,,-57,,
CCOc1cc(-c2cccc(C#N)c2)cnn1,,72,36,19,-9,,
CC(C)Nc1cc(-c2cccc(Br)c2)cnn1,7.3,22,7.2,25,14,,
CN(C)c1cc(-c2cccc(Br)c2)cnn1,55,120,51,-49,-62,,
N#Cc1cccc(-c2cnnc(-c3ccc(F)c(F)c3)c2)c1,,41,13,32,,-15,
CCOc1cc(-c2cccc(Br)c2)cnn1,8.6,19,5.7,39,4,,

# Next, values leading:
Ki [1] [nM],Ki [2] [nM],Ki [3] [nM],Efficacy [4],Efficacy [5],Efficacy [6],Efficacy [7],Structure (SMILES)
8.5,10.4,8.8,43,-5,,,Cn1ncnc1COc1cccc(-c2cnnc(-c3ccccc3)c2)c1
12,27,8.4,22,18,,,CC(C)Oc1cccc(-c2cnnc(-c3ccccc3)c2)c1
,7.9,3.4,-17,-31,,,N#Cc1cccc(-c2cnnc(-c3ccccc3F)c2)c1
,302,63,32,,,,Brc1cccc(-c2cnnc(OCc3ccccc3)c2)c1
36,45,29,-20,-14,,,c1ccc(-c2cnnc(-c3ccccc3)c2)cc1
,29,11,-7,-48,,,COC(=O)c1cccc(-c2cnnc(-c3ccccc3)c2)c1
,440,323,,,,,N#Cc1ccccc1-c1cnnc(-c2ccccc2)c1
1.3,3.1,1.6,-49,-62,,,c1ccc(-c2cc(-c3ccnc(-c4ccncc4)n3)cnn2)cc1
,7.2,4,3.6,0,,,N#Cc1cccc(-c2cnnc(-c3cccc(F)c3)c2)c1
27,81,56,49,45,,,N#Cc1ccc(-c2cnnc(-c3ccccc3)c2)cc1
7.5,15,7.9,,-2,,-2,Brc1cccc(-c2cnnc(-c3ccccc3)c2)c1
,51,19,66,14,,,Brc1cccc(-c2cnnc(NCc3ccccc3)c2)c1
,26,14,,,,,N#Cc1cccc(-c2cnnc(-c3ccc(F)cc3)c2)c1
,15,6.1,59,17,,,N#Cc1cccc(-c2cnnc(NCc3ccccc3)c2)c1
49,113,27,3,-26,,,CNc1cc(-c2cccc(Br)c2)cnn1
> 666,> 666,> 666,,,,,N#Cc1cccc(-c2cc(-c3ccccc3)cnn2)c1
,41,12,13,-31,,,c1ccc(-c2cc(-c3cccc(-n4cnnc4)c3)cnn2)cc1
,60,17,60,,,,N#Cc1cccc(-c2cnnc(OCc3ccccc3)c2)c1
